Results: ChEMBL document CHEMBL1131611, “N-(Iodopropenyl)-octahydrobenzo[f]- and -[g]quinolines: synthesis and adrenergic and dopaminergic activity studies” (J Med Chem, 1998)

How the values were obtained:
Assay type in all cases: cell membranes, Membrane; call rule not given here
[1] = target: T1, Adrenergic receptor alpha-2 (Rattus norvegicus, UniProt P22086+P19328+P22909); experiment: Inhibition of specific binding of [3H]rauwolscine to Alpha-2 adrenergic receptor in rat cortical membranes
T1 sequence (P22086 whole entry): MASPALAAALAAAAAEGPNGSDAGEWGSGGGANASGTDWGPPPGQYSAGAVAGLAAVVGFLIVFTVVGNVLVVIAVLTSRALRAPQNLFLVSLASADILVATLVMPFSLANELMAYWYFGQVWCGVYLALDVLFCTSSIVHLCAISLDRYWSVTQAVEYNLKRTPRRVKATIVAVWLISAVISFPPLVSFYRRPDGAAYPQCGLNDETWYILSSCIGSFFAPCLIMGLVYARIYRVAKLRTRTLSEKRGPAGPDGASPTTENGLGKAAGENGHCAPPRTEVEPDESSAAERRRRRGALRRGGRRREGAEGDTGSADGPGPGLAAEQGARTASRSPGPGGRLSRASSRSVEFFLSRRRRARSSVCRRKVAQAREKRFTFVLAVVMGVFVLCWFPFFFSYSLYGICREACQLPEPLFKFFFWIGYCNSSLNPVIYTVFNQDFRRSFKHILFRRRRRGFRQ
T1 sequence (P19328 whole entry): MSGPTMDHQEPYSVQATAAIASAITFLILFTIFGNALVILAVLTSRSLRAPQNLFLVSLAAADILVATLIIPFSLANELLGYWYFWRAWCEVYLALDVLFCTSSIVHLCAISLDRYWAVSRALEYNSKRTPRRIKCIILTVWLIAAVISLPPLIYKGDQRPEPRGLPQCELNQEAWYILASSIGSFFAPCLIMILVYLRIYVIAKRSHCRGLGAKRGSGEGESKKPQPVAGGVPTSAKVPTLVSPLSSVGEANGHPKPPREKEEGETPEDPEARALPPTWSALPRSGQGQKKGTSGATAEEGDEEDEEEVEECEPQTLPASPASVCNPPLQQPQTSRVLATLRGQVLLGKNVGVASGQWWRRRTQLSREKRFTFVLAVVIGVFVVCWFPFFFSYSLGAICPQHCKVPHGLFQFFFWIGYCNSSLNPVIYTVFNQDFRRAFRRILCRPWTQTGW
T1 sequence (P22909 whole entry): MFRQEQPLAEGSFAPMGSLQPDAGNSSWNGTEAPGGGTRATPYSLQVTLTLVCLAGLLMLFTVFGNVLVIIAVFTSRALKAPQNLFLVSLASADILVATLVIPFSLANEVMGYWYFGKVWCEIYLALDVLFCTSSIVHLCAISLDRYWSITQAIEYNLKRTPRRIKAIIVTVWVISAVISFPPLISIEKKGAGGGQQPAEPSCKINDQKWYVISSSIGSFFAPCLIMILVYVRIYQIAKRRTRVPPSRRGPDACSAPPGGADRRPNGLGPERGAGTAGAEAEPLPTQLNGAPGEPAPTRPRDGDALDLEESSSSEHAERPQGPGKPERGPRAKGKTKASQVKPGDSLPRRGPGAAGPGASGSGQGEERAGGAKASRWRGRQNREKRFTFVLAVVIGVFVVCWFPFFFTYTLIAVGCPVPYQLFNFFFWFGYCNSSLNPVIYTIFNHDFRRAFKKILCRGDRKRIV

[2] = target: T2, Adrenergic receptor alpha-1 (Rattus norvegicus, UniProt P15823+P23944+P43140); experiment: Displacement of [3H]prazosin from Alpha-1 adrenergic receptor of rat cortical membranes
T2 sequence (P15823 whole entry): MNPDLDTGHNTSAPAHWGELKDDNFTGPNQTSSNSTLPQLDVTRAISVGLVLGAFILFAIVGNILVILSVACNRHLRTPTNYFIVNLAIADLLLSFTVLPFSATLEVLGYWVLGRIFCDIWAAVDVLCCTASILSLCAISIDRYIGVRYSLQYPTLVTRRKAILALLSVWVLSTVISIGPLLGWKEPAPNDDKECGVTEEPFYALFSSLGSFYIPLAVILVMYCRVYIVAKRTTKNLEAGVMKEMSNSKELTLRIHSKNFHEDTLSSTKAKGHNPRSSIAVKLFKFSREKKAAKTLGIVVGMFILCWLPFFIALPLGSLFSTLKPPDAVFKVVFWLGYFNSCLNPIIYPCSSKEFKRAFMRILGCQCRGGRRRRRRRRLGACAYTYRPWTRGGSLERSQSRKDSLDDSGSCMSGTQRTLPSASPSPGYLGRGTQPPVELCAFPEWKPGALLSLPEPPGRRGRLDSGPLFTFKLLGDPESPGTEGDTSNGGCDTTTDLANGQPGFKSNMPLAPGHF
T2 sequence (P23944 whole entry): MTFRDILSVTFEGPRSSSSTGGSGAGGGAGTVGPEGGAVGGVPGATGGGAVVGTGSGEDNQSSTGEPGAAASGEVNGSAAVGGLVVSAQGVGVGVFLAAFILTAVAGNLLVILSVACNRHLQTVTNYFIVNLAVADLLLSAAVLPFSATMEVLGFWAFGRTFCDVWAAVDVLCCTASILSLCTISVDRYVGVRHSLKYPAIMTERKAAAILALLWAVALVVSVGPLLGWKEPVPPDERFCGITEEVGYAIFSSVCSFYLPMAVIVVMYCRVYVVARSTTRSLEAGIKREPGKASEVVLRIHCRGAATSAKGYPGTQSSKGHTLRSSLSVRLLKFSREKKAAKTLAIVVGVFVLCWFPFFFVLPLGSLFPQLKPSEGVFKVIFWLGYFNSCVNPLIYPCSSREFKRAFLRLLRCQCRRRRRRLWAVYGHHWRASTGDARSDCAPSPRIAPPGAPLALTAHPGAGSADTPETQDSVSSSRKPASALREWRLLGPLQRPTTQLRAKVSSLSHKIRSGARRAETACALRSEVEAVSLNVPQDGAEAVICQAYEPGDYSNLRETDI
T2 sequence (P43140 whole entry): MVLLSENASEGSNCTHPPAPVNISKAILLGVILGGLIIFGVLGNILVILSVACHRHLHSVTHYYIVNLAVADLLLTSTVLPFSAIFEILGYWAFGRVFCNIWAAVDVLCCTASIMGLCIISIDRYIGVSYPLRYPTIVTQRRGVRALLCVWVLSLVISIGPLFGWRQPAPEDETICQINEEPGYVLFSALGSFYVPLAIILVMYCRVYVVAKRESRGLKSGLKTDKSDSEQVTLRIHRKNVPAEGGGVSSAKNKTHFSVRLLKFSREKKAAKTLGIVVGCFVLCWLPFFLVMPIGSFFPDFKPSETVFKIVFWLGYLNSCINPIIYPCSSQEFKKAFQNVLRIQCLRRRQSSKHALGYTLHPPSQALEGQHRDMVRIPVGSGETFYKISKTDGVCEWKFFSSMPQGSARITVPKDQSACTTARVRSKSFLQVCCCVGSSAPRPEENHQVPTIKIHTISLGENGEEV

D(1A) dopamine receptor [3] = target: T3, D(1A) dopamine receptor (Rattus norvegicus, UniProt P18901); experiment: Inhibition of specific binding of [3H]-SCH- 23390 to Dopamine receptor D1 in rat striatal membranes; NA= Not active up to a concentration of 5 uM
T3 sequence (P18901 whole entry): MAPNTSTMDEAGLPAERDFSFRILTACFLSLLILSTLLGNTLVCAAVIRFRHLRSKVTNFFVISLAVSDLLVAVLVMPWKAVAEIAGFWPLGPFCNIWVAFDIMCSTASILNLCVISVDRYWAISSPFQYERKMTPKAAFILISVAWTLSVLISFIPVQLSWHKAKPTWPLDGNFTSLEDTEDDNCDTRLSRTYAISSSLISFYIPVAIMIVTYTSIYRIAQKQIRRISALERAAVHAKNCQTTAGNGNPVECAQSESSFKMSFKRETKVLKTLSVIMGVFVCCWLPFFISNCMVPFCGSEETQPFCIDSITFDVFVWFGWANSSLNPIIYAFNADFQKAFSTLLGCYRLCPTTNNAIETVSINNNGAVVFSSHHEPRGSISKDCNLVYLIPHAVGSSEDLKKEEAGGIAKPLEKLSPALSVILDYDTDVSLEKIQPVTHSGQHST
How it was run: (§1)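 Competition radioligand binding in rat striatal membranes: D2 sites labelled with [3H]spiroperidol and D1 sites with [3H]SCH-23390. Inhibition of specific binding was measured. Three experiments, each in duplicate. Compounds were tested up to 5 μM, and those without binding at that level were scored not active.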

D(2) dopamine receptor [4] = target: T4, D(2) dopamine receptor (Rattus norvegicus, UniProt P61169); experiment: Displacement of [3H]spiroperidol from Dopamine receptor D2 of rat striatal membranes; how it was run: as §1
T4 sequence (P61169 whole entry): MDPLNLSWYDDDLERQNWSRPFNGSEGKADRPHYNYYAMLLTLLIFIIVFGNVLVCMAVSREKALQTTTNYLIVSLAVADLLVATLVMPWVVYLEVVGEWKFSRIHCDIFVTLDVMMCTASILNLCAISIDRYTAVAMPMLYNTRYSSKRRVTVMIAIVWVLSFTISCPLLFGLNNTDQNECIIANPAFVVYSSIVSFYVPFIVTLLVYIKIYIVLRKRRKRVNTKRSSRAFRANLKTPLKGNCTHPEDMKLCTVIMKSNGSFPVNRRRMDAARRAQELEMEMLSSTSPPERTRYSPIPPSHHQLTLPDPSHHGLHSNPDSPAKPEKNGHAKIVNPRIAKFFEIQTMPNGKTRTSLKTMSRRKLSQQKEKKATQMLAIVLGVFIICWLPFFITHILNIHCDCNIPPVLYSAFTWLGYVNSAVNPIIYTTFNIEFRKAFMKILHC

D(1A) dopamine receptor [5] = target: T3, D(1A) dopamine receptor; experiment: Displacement of [3H]-SCH- 23390 from Dopamine receptor D1 of rat striatal membranes; how it was run: as §1
[6] = target: T1, Adrenergic receptor alpha-2; experiment: Displacement of [3H]rauwolscine from Alpha-2 adrenergic receptor of rat cortical membranes
D(2) dopamine receptor [7] = target: T4, D(2) dopamine receptor; experiment: Inhibition of specific binding of [3H]spiroperidol to Dopamine receptor D2 in rat striatal membranes; how it was run: as §1
D(1A) dopamine receptor [8] = target: T3, D(1A) dopamine receptor; experiment: Inhibition of specific binding of [3H]-SCH- 23390 to Dopamine receptor D1 in rat striatal membranes; Not active up to a concentration of 5 uM; how it was run: as §1

Q: With `C#CCN1CCC[C@@H]2c3cccc(OC)c3CC[C@H]21` as the compound, how does the IC50 [1] read?
A: 196 nM

Q: What about the IC50 [2] of the same compound?
A: 497 nM

Q: What about the IC50 (D(1A) dopamine receptor [3]) of the same compound?
A: Not Active

Q: And the IC50 (D(2) dopamine receptor [4])?
A: Not Active

Q: Which results are given for `COc1cccc2c1CC1CCCN(C/C=C/I)C1C2` (stereo not given)?
A: IC50 (D(1A) dopamine receptor [5]): 80 nM; IC50 [2]: 43 nM; IC50 [6]: 226 nM; IC50 (D(2) dopamine receptor [4]): Not Active

Q: For `C#CCN1CCC[C@@H]2c3ccccc3CC[C@H]21`, which IC50 [6] is on record?
A: 160 nM

Q: What about the IC50 (D(1A) dopamine receptor [3]) of the same compound?
A: Not Active

Q: What about the IC50 (D(2) dopamine receptor [4]) of the same compound?
A: Not Active

Q: `C#CCN1CCCC2Cc3c(cccc3OC)CC21` (stereo not given) was tested. Which IC50 [2] did it give?
A: 1850 nM

Q: What about the IC50 [6] of the same compound?
A: 197 nM

Q: And the IC50 (D(1A) dopamine receptor [3])?
A: Not Active

Q: And the IC50 (D(2) dopamine receptor [4])?
A: Not Active

Q: With `Oc1cccc2c1CC1CCCN(C/C=C/I)C1C2` (stereo not given) as the compound, how does the IC50 (D(1A) dopamine receptor [5]) read?
A: 120 nM

Q: And the IC50 (D(2) dopamine receptor [7])?
A: 490 nM

Q: What about the IC50 [2] of the same compound?
A: 54 nM

Q: And the IC50 [6]?
A: 0.5 nM

Q: What does the source list for `Oc1cccc2c1CC[C@@H]1[C@@H]2CCCN1C/C=C/I`?
A: IC50 (D(1A) dopamine receptor [5]): 1130 nM; IC50 [1]: 47 nM; IC50 [2]: 225 nM; IC50 (D(2) dopamine receptor [4]): Not Active

Q: Which IC50 [1] does the source give for `COc1cccc2c1CC[C@H]1NCCC[C@H]21` here?
A: 55 nM

Q: What about the IC50 (D(1A) dopamine receptor [3]) of the same compound?
A: Not Active

Q: And the IC50 (D(2) dopamine receptor [4])?
A: Not Active

Q: Which IC50 [2] does the source give for `C#CCN1CCCC2Cc3ccccc3CC21` (stereo not given) here?
A: 1300 nM

Q: What about the IC50 (D(1A) dopamine receptor [8]) of the same compound?
A: Not Active

Q: What about the IC50 [6] of the same compound?
A: 142 nM

Q: What about the IC50 (D(2) dopamine receptor [4]) of the same compound?
A: Not Active

Q: For `COc1cccc2c1CC[C@@H]1[C@@H]2CCCN1C/C=C/I`, which IC50 (D(1A) dopamine receptor [5]) is on record?
A: 270 nM

Q: What about the IC50 [1] of the same compound?
A: 18 nM

Q: And the IC50 [2]?
A: 508 nM

Q: What about the IC50 (D(2) dopamine receptor [4]) of the same compound?
A: Not Active

Q: What does the source list for `c1ccc2c(c1)CC1CCCNC1C2` (stereo not given)?
A: IC50 [1]: 130 nM; IC50 (D(1A) dopamine receptor [8]): Not Active; IC50 (D(2) dopamine receptor [4]): Not Active

Q: `NC1CCc2cc(O)c(O)cc2C1` (stereo not given) was tested. Which IC50 (D(2) dopamine receptor [7]) did it give?
A: 700 nM

Q: For `C#CCN1CCCC2Cc3c(O)cccc3CC21` (stereo not given), which IC50 (D(1A) dopamine receptor [5]) is on record?
A: 700 nM

Q: And the IC50 (D(2) dopamine receptor [7])?
A: 5110 nM

Q: What about the IC50 [2] of the same compound?
A: 209 nM

Q: And the IC50 [6]?
A: 251 nM

Q: What does the source list for `COc1cccc2c1CC1CCCNC1C2` (stereo not given)?
A: IC50 [2]: 2200 nM; IC50 [6]: 67.5 nM; IC50 (D(1A) dopamine receptor [3]): Not Active; IC50 (D(2) dopamine receptor [4]): Not Active

Q: What does the source list for `c1ccc2c(c1)CC[C@H]1NCCC[C@H]21`?
A: IC50 [6]: 154 nM; IC50 (D(1A) dopamine receptor [3]): Not Active; IC50 (D(2) dopamine receptor [4]): Not Active

Q: Which IC50 (D(1A) dopamine receptor [5]) does the source give for `I/C=C/CN1CCC[C@@H]2c3ccccc3CC[C@H]21` here?
A: 1900 nM

Q: And the IC50 [1]?
A: 128 nM

Q: What about the IC50 [2] of the same compound?
A: 253 nM

Q: And the IC50 (D(2) dopamine receptor [4])?
A: Not Active

Q: Which IC50 (D(1A) dopamine receptor [5]) does the source give for `I/C=C/CN1CCCC2Cc3ccccc3CC21` (stereo not given) here?
A: 220 nM

Q: And the IC50 [2]?
A: 274 nM

Q: What about the IC50 [6] of the same compound?
A: 33 nM

Q: What about the IC50 (D(2) dopamine receptor [4]) of the same compound?
A: Not Active

Q: With `C#CCN1CCC[C@@H]2c3cccc(O)c3CC[C@H]21` as the compound, how does the IC50 [1] read?
A: 49 nM

Q: What about the IC50 (D(1A) dopamine receptor [8]) of the same compound?
A: Not Active

Q: What about the IC50 (D(2) dopamine receptor [4]) of the same compound?
A: Not Active
